{"source": "paper PMC9087257", "about": "(The Journal of International Medical Research, 2022)", "key": {"[1]": {"test_system": "TE-11, SK-BR-3, HO-8910, QGY-7701, SHG-44, HCC-44, COLO-320, SH-SY5Y and SW579 cells", "assay": "MTT cell viability, panel of nine cancer cell lines", "format": "cell-based", "conditions": "48 h"}, "NCI-H460 xenograft": {"test_system": "NCI-H460 xenograft", "assay": "NCI-H460 xenograft study", "format": "in vivo, BALB/c nude mice", "in_short": "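BALB/c nude mice (4 weeks, 18–21 g) carried NCI-H460 xenografts and were housed at 26–28°C on a 13 h/11 h light cycle. At tumour volume 100 mm3, mice were randomised, 5 per group, to water vehicle or 50 mg/kg test compound intragastrically every 3 days for 16 days. Tumours were then excised and weighed; heart, liver, spleen, lung and kidney taken for H&E.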"}, "TRKA": {"target": "TRKA (Homo sapiens, UniProt P04629)", "sequence (P04629 33-796)": "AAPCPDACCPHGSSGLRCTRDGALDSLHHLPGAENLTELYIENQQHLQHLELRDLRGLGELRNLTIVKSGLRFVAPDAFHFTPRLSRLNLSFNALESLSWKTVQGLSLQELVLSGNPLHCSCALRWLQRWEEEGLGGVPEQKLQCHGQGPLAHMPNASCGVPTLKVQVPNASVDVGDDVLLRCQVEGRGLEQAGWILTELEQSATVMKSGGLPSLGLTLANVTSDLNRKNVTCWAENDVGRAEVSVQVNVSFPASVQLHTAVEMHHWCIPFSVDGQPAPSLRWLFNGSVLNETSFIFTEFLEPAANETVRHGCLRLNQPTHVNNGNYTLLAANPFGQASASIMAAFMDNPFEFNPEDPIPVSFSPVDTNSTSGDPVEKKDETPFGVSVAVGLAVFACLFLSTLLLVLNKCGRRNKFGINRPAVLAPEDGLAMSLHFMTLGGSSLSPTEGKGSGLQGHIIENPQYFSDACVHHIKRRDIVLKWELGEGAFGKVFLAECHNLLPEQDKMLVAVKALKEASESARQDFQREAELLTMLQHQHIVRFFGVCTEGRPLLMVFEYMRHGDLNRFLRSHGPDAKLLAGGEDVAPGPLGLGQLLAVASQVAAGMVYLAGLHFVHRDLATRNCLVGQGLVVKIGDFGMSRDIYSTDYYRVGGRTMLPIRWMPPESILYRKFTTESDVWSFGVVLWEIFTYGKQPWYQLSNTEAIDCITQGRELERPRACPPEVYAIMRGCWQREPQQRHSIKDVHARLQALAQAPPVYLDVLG", "assay": "ELISA kinase assay, TRKA", "format": "biochemical", "in_short": "(§1)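 Tyrosine kinase ELISA: ATP in kinase reaction buffer, then test compound diluted in DMSO (DMSO as negative control). Reaction started by adding purified kinase and incubated 1 h at 37°C. Plate washed three times with 1 mM PBS (pH 7.5), then HRP-conjugated goat anti-mouse IgG added for 30 min at 37°C. Washed again and read by spectrophotometer.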"}, "EGFR": {"target": "EGFR (Homo sapiens, UniProt P00533)", "sequence (P00533 25-1210)": "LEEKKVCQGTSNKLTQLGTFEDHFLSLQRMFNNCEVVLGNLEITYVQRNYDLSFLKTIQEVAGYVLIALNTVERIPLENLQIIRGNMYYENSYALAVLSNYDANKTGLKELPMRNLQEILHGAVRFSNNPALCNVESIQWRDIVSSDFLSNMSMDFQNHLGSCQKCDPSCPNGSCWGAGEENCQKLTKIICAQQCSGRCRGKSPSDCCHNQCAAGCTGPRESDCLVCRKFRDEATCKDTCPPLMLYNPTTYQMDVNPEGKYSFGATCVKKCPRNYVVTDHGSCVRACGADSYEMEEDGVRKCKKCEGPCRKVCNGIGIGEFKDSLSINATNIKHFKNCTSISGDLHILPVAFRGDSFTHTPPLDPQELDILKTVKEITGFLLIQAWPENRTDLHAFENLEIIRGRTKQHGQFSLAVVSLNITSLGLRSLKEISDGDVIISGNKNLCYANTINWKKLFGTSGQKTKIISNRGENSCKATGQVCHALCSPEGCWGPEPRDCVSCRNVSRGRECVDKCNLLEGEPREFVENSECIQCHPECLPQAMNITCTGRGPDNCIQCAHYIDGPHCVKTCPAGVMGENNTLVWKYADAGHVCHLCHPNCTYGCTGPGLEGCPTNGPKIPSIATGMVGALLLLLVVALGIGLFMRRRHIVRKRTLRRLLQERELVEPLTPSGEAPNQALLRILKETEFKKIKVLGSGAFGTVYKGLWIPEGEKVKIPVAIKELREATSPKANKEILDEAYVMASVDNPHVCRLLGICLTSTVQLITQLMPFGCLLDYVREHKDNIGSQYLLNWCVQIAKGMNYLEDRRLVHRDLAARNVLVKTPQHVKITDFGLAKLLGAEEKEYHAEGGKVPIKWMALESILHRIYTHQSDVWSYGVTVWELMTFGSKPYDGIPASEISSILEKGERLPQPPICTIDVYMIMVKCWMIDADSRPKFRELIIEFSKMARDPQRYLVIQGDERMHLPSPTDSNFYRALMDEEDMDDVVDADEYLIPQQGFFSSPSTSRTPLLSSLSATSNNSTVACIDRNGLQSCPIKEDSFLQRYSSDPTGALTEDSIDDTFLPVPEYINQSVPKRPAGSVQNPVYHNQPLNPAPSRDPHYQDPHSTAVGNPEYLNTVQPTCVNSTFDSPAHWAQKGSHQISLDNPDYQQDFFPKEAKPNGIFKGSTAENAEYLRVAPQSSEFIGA", "assay": "ELISA kinase assay, EGFR", "format": "biochemical", "in_short": "as §1"}, "ALK": {"target": "ALK (Homo sapiens, UniProt Q9UM73)", "sequence (Q9UM73 19-1620)": "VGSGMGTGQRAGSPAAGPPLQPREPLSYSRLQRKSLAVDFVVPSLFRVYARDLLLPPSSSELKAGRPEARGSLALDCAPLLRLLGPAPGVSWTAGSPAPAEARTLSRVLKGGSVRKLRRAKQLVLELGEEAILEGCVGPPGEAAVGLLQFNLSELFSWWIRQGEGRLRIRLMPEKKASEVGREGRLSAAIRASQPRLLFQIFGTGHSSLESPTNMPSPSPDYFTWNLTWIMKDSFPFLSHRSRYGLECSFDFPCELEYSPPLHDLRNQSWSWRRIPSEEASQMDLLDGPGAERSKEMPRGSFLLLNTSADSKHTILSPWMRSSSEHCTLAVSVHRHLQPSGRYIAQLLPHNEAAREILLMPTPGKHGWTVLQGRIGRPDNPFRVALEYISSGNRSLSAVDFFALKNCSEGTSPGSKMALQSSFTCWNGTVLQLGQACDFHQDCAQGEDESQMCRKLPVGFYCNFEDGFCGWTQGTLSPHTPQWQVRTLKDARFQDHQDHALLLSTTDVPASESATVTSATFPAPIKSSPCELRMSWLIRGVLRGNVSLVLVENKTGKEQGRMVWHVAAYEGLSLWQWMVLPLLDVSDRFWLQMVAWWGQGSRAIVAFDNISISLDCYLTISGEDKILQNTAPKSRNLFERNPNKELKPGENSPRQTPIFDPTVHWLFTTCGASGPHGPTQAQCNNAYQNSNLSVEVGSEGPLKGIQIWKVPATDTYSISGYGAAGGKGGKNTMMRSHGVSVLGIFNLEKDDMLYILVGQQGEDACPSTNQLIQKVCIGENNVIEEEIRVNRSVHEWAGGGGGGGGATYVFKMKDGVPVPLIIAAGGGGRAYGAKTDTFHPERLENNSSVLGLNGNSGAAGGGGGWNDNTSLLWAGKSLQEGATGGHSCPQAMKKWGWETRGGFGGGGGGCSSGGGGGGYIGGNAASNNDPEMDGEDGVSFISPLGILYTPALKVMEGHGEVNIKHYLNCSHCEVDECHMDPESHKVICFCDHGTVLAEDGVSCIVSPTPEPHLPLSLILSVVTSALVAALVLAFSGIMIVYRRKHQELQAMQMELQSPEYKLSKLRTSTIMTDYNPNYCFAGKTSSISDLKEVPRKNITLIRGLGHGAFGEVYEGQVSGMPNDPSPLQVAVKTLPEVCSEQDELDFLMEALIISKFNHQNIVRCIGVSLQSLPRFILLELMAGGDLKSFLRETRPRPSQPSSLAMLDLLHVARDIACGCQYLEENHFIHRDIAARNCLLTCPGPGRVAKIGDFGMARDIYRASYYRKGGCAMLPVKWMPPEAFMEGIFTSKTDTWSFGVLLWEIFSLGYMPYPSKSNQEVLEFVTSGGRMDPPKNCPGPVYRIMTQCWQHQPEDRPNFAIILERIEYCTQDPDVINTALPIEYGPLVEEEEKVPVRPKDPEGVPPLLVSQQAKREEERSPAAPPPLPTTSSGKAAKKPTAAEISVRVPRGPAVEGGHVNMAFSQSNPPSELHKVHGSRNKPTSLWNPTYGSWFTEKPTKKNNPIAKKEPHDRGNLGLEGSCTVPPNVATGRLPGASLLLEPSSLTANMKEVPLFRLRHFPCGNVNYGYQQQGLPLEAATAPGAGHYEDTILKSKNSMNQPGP", "assay": "ELISA kinase assay, ALK", "format": "biochemical", "in_short": "as §1"}, "NCI-H460 cells [2]": {"test_system": "NCI-H460 cells", "assay": "Wound healing assay", "format": "cell-based", "conditions": "75 nM, 150 nM and 300 nM, 48 h"}, "c-Met kinase": {"target": "c-Met kinase (Homo sapiens, UniProt P08581)", "assay": "ELISA kinase assay, c-Met", "format": "biochemical"}, "N-cadherin": {"test_system": "N-cadherin", "assay": "Western blotting, N-cadherin level", "format": "cell-based", "conditions": "NCI-H460 cells, 48 h, Western blot", "in_short": "(§2)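 Western blot: NCI-H460 cells treated 48 h with three test-compound concentrations; 5 × 10^6 cells lysed in RIPA, run on SDS-PAGE and transferred to PVDF. Membranes blocked in 5% defatted milk. Anti-E-cadherin or anti-N-cadherin (1:10000) at 4°C for 12 h; anti-GAPDH (1:50000) 2 h at 25°C as internal control. ECL detection; bands quantified against the control group; mean ± SEM.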"}, "PDGFRα": {"target": "PDGFRα (Homo sapiens, UniProt P16234)", "sequence (P16234 24-1089)": "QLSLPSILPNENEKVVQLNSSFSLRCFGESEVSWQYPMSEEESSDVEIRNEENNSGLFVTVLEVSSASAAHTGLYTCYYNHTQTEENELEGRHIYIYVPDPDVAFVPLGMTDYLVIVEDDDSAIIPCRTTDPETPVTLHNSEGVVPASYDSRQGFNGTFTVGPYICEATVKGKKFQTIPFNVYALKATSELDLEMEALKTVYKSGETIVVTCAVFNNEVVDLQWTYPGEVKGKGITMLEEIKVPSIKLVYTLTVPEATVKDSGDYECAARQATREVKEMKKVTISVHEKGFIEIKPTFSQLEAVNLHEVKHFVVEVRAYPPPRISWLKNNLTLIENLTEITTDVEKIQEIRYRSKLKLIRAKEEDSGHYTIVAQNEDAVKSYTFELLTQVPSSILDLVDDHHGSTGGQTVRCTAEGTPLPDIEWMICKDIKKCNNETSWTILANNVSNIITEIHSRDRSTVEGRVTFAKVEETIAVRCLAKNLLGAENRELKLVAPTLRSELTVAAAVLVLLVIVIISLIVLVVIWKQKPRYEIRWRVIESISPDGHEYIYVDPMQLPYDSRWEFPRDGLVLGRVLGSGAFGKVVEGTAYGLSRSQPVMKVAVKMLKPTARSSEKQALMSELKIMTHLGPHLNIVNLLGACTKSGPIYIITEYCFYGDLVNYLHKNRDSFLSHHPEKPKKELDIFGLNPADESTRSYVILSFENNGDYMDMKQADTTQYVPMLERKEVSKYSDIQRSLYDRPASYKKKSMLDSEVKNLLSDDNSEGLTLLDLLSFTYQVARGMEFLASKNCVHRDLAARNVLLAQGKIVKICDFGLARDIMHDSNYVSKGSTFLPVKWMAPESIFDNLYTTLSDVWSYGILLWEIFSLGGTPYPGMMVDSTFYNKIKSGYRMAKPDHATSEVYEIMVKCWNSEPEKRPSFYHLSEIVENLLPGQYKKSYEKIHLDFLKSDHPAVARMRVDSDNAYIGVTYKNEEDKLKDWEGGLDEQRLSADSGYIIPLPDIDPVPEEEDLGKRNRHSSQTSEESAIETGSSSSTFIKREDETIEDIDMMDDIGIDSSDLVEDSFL", "assay": "ELISA kinase assay, PDGFRα", "format": "biochemical", "in_short": "as §1"}, "NCI-H460 cells [3]": {"test_system": "NCI-H460 cells", "assay": "Transwell migration assay", "format": "cell-based", "conditions": "48 h", "in_short": "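Transwell migration with NCI-H460 cells, at three test-compound concentrations. Cells seeded in the upper chamber in serum-free RPMI-1640; lower chamber held RPMI-1640 with 10% FBS. After 48 h at 37°C, 5% CO2, cells were fixed and haematoxylin-stained, and migrated cells were counted.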"}, "HCC-44 cells": {"test_system": "HCC-44 cells", "assay": "MTT cell viability assay, HCC-44", "format": "cell-based", "conditions": "for antiproliferative efficacy against HCC-44 cells: 48 h, MTT", "in_short": "(§3)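 MTT viability: cells grown in RPMI-1640 with 10% FBS and penicillin-streptomycin, seeded in 24-well plates and held 24 h at 37°C, 5% CO2. Test compound added over a range of concentrations: 48 h for the cancer-line panel; three treatment durations for NCI-H460, NCI-H3122, HCC-44 and BEAS2B. MTT added for 2 h at 37°C, formazan dissolved in DMSO with 30 min shaking, absorbance read. Mean ± SEM.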"}, "[4]": {"assay": "MTT cytotoxicity against normal cells BEAS2B", "format": "cell-based", "conditions": "human, BEAS2B cells (normal human epithelium cells)", "in_short": "as §3"}, "NCI-H3122 cells": {"test_system": "NCI-H3122 cells", "assay": "MTT cell viability assay, NCI-H3122", "format": "cell-based", "conditions": "Homo sapiens, NCI-H3122, read-out: IC50 against NCI-H3122 cells", "in_short": "as §3"}, "E-cadherin": {"test_system": "E-cadherin", "assay": "Western blotting, E-cadherin level", "format": "cell-based", "conditions": "NCI-H460 cells, 48 h, Western blot", "in_short": "as §2"}, "NCI-H460 cells [5]": {"test_system": "NCI-H460 cells", "assay": "MTT cell viability assay, NCI-H460", "format": "cell-based", "conditions": "Homo sapiens, NCI-H460, read-out: IC50 against NCI-H460 cells", "in_short": "as §3"}, "FGFR1": {"target": "FGFR1 (Homo sapiens, UniProt P11362)", "assay": "ELISA kinase assay, FGFR1", "format": "biochemical", "in_short": "as §1"}}}
{"smiles": "O=C(/C=C/c1ccc(Br)cc1)c1ccc(OCCCSc2nncs2)cc1", "note": "[ZW97, (E)-1-(4-(3-((1,3,4-thiadiazol-2-yl)thio)propoxy)phenyl)-3-(4-bromophenyl)prop-2-en-1-one]", "values": [{"measurement": "antiproliferative activity in nine cancer cell lines", "setting": "[1]", "result": "antiproliferative activity against all nine cancer cell lines"}, {"measurement": "subcutaneous tumour growth", "setting": "NCI-H460 xenograft; 50 mg/kg intragastric for 16 days", "result": "suppressed NCI-H460 subcutaneous tumour growth"}, {"measurement": "mouse body weight", "setting": "NCI-H460 xenograft; 50 mg/kg intragastric for 16 days, compared with control", "result": "did not significantly decrease the mouse body weight"}, {"measurement": "inhibitory rate (tumour weight)", "setting": "NCI-H460 xenograft; day 16, 50 mg/kg intragastric once every 3 days, versus vehicle group", "result": 61.58, "unit": "%"}, {"measurement": "IC50", "setting": "TRKA", "result": "> 1500", "unit": "nM"}, {"measurement": "IC50", "setting": "EGFR", "result": "> 1500", "unit": "nM"}, {"measurement": "IC50", "setting": "ALK", "result": "> 1500", "unit": "nM"}, {"measurement": "wound healing", "setting": "NCI-H460 cells [2]", "result": "inhibited the wound healing in a concentration dependent manner"}, {"measurement": "IC50", "setting": "c-Met kinase", "result": "27.96 ± 0.14", "unit": "nM"}, {"measurement": "level of N-cadherin", "setting": "N-cadherin", "result": "downregulated"}, {"measurement": "IC50", "setting": "PDGFRα", "result": "> 1500", "unit": "nM"}, {"measurement": "cell migration (transwell)", "setting": "NCI-H460 cells [3]", "result": "hindered NCI-H460 cell migration"}, {"measurement": "antiproliferative efficacy against HCC-44 cells", "setting": "HCC-44 cells; 4 μM", "result": "approximately 65.7%"}, {"measurement": "antiproliferative efficacy against HCC-44 cells", "setting": "HCC-44 cells; 8 μM", "result": "~88.3", "unit": "%"}, {"measurement": "IC50", "setting": "HCC-44 cells; Homo sapiens, HCC44, read-out: IC50 against HCC-44 cells", "result": 2060, "unit": "nM"}, {"measurement": "IC50", "setting": "[4]", "result": "> 64000", "unit": "nM"}, {"measurement": "IC50", "setting": "NCI-H3122 cells", "result": 1170, "unit": "nM"}, {"measurement": "level of E-cadherin", "setting": "E-cadherin", "result": "upregulated"}, {"measurement": "IC50", "setting": "NCI-H460 cells [5]", "result": 150, "unit": "nM"}, {"measurement": "IC50", "setting": "FGFR1", "result": "> 1500", "unit": "nM"}]}
